# Active and inactive are the calls of the source. No cut-off for these calls is given here.
# Experiments:
# Staphylococcus aureus [1] = test: Inhibition of pigmentation in wild type Staphylococcus aureus Newman after 48 hrs by spectrophotometric method; format: functional, organism-based
# In short: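 S. aureus Newman was grown in TSB 48 h at 37 °C with a concentration series of compound in DMSO, in duplicate. Controls were a DMSO vehicle and a nonpigmented CrtN mutant. Cells were washed twice in 0.01 M PBS and pigment extracted in methanol. A450 was measured and IC50 derived by curve fitting.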
# HepG2 = test: Cytotoxicity against human HepG2 cells assessed as reduction in cell viability after 72 hrs by CCK-8 assay; format: functional; conditions: HepG2, 72 h
# In short: (§1)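 HepG2 or HEK-293T cells were seeded at 5000 per well and grown 24 h at 37 °C, 5% CO₂. Cells were then exposed to compound for 72 h; compound came from DMSO, diluted in medium to final DMSO <0.4%, with a DMSO-matched vehicle control. Viability was read by 10% CCK-8 for 1 h, absorbance 450 nm, in triplicate.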
# HEK-293T = test: Cytotoxicity against HEK293T cells assessed as reduction in cell viability after 72 hrs by CCK-8 assay; format: functional; conditions: Homo sapiens; in short: as §1
# [2] = Solubility of the compound in water by UV analysis; format: physicochemical
# Staphylococcus aureus [3] = test: Antibacterial activity against wild type Staphylococcus aureus Newman infected in BALB/c mouse assessed as decrease in bacterial load in mouse liver at 0.4 mg, ip bid administered 4.5 days measured after 90 hrs relative to control; format: functional
# Staphylococcus aureus [4] = test: Antibacterial activity against vancomycin-intermediate methicillin-resistant Staphylococcus aureus Mu50 infected in BALB/c mouse assessed as decrease in bacterial survival in mouse liver at 0.4 mg, ip bid administered 4.5 days measured after 90 hrs; format: functional, organism-based
# In short: (§2)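 6–8-week-old female BALB/c mice (SPF) dosed intraperitoneally twice daily over 4.5 d at 0.1 or 0.4 mg/bid. Pre-treatment started before infection; post-treatment started 6 h after infection. Vancomycin and linezolid controls given as pre-treatment at 0.4 mg/bid. Retro-orbital inoculation: Mu50 1.1 × 10⁹ CFU, NRS271 1.8 × 10⁸ CFU. Kidneys and livers homogenised in PBS/0.01% Triton X-100 and plated on TSA for CFU.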
# Staphylococcus aureus [5] = test: Antibacterial activity against methicillin/linezolid-resistant Staphylococcus aureus NRS271 infected in BALB/c mouse assessed as decrease in bacterial survival in mouse liver at 0.4 mg, ip bid administered 4.5 days measured after 90 hrs; format: functional, organism-based; in short: as §2
# Staphylococcus aureus [6] = test: Antibacterial activity against wild type Staphylococcus aureus Newman assessed as bacterial survival at 1 uM after 24 hrs by H2O2 killing assay (reference value: 26.67%); format: functional
SMILES,IC50 (Staphylococcus aureus [1]) [µM],other results
CN(C/C=C/c1ccc(C#N)cc1)Cc1ccc2c(c1)OCO2,0.0125,–
Cc1ccc(/C=C/CN(C)Cc2ccc3c(c2)OCO3)cc1,0.0157,–
CN(C/C=C/c1ccc(Br)cc1)Cc1ccc2c(c1)OCO2.Cl,0.0046,CC50 (HepG2): 104 µM; CC50 (HEK-293T): 68.3 µM; solubility [2]: 17.5 mg/mL
COc1ccc(/C=C/CN(C)Cc2ccc3c(c2)OCO3)cc1,0.0091,–
CN(C/C=C/c1ccc([N+](=O)[O-])cc1)Cc1ccc2c(c1)OCO2,0.0826,–
CN(C/C=C/c1ccc2ccccc2c1)Cc1ccc2c(c1)OCO2.Cl,0.004,CC50 (HepG2): 60.5 µM; CC50 (HEK-293T): 48.3 µM; solubility [2]: 4.56 mg/mL
CN(C/C=C/c1ccc(-c2ccccc2)cc1)Cc1ccc2c(c1)OCO2.Cl,0.0039,CC50 (HepG2): 53.6 µM; CC50 (HEK-293T): 59.1 µM; solubility [2]: 5.02 mg/mL
C[C@@H]1[C@H](O)[C@@H](C)/C=C/C=C/C=C/C=C/C=C/C=C/C=C/[C@H](O[C@@H]2O[C@H](C)[C@@H](O)[C@H](N)[C@@H]2O)C[C@@H]2O[C@](O)(C[C@@H](O)C[C@@H](O)[C@H](O)CC[C@@H](O)C[C@@H](O)CC(=O)O[C@H]1C)C[C@H](O)[C@H]2C(=O)O [AMPHOTERICIN B],–,CC50 (HepG2): 28.6 µM; CC50 (HEK-293T): 36.5 µM
CN(C/C=C/c1ccccc1)Cc1ccc2c(c1)OCO2,> 1,–
C/C=C/CN(C)Cc1ccc2c(c1)OCO2,> 1,–
COc1cccc(/C=C/CN(C)Cc2ccc3c(c2)OCO3)c1,> 1,–
CCOc1ccc(/C=C/CN(C)Cc2ccc3c(c2)OCO3)cc1.Cl,0.0042,CC50 (HepG2): 82.6 µM; CC50 (HEK-293T): 122 µM; solubility [2]: 24.2 mg/mL
CN(C/C=C/c1ccc(C(F)F)cc1)Cc1ccc2c(c1)OCO2.Cl,0.0041,CC50 (HepG2): 138 µM; CC50 (HEK-293T): 68 µM; solubility [2]: 9.03 mg/mL
CN(C/C=C/C1CCCC1)Cc1ccc2c(c1)OCO2,> 1,–
CN(C/C=C/C1CCCCC1)Cc1ccc2c(c1)OCO2,> 1,–
CN[C@H](CC(C)C)C(=O)N[C@H]1C(=O)N[C@@H](CC(N)=O)C(=O)N[C@H]2C(=O)N[C@H]3C(=O)N[C@H](C(=O)N[C@H](C(=O)O)c4cc(O)cc(O)c4-c4cc3ccc4O)[C@H](O)c3ccc(c(Cl)c3)Oc3cc2cc(c3O[C@@H]2O[C@H](CO)[C@@H](O)[C@H](O)[C@H]2O[C@H]2C[C@](C)(N)[C@H](O)[C@H](C)O2)Oc2ccc(cc2Cl)[C@H]1O [VANCOMYCIN],–,Activity (Staphylococcus aureus [3]): 2.13 deltalog10CFU
CC(=O)NC[C@H]1CN(c2ccc(N3CCOCC3)c(F)c2)C(=O)O1 [LINEZOLID],–,Activity (Staphylococcus aureus [4]): Active; Activity (Staphylococcus aureus [3]): 1.41 deltalog10CFU; Activity (Staphylococcus aureus [5]): Active
COC(=O)c1ccc(/C=C/CN(C)Cc2ccc3c(c2)OCO3)cc1,0.0079,–
CC(=O)N[C@@H](CS)C(=O)O [ACETYLCYSTEINE],–,survival at 1 µM (Staphylococcus aureus [6]): 57.3%

# Continued, in another order:
IC50 (Staphylococcus aureus [1]) [µM],SMILES,other results
0.121,CN(C/C=C/c1ccccc1F)Cc1ccc2c(c1)OCO2,–
> 1,CN(Cc1ccc2c(c1)OCO2)C[C@@H]1C[C@H]1c1ccc(C(F)(F)F)cc1F,–
> 1,CN(C/C=C/c1ccccc1Cl)Cc1ccc2c(c1)OCO2,–
0.0042,CN(C/C=C/c1ccc(Cl)cc1)Cc1ccc2c(c1)OCO2.Cl,CC50 (HepG2): 141 µM; CC50 (HEK-293T): 83.8 µM; solubility [2]: 18.7 mg/mL
> 1,Cc1ccccc1/C=C/CN(C)Cc1ccc2c(c1)OCO2,–
> 1,COc1ccccc1/C=C/CN(C)Cc1ccc2c(c1)OCO2,–
> 1,CN(C/C=C/c1ccco1)Cc1ccc2c(c1)OCO2,–
0.523,CN(C/C=C/c1cccc(C(F)(F)F)c1)Cc1ccc2c(c1)OCO2,–
0.0584,CN(C/C=C/c1ccc(F)cc1)Cc1ccc2c(c1)OCO2,–
0.0035,CN(C/C=C/c1ccc(C(F)(F)F)cc1)Cc1ccc2c(c1)OCO2.Cl,CC50 (HepG2): 69.2 µM; CC50 (HEK-293T): 133 µM; solubility [2]: 13.5 mg/mL
0.112,COc1ccc(/C=C/CN(C)Cc2ccc3c(c2)OCO3)cc1F,–
0.576,CN(C/C=C/c1cccc(Cl)c1)Cc1ccc2c(c1)OCO2,–
0.0179,CN(CC#Cc1ccc(C(F)(F)F)cc1F)Cc1ccc2c(c1)OCO2,–
0.0176,CN(C/C=C/c1ccc(Cl)cc1Cl)Cc1ccc2c(c1)OCO2,–
0.057,CN(C/C=C/c1ccc(C(F)(F)F)c(F)c1)Cc1ccc2c(c1)OCO2,–
> 1,CN(C/C=C/c1cccc2ccccc12)Cc1ccc2c(c1)OCO2,–
> 1,C/C(=C\c1ccc(C(F)(F)F)cc1F)CN(C)Cc1ccc2c(c1)OCO2,–
0.0052,CN(C/C=C/c1ccc(C(C)(C)C)cc1)Cc1ccc2c(c1)OCO2,–
> 1,CCN(C/C=C/c1ccc(C(F)(F)F)cc1F)Cc1ccc2c(c1)OCO2,–
0.0038,COc1ccc(/C=C/CN(C)Cc2ccc3c(c2)OCO3)c(F)c1.Cl,CC50 (HepG2): 120 µM; CC50 (HEK-293T): 76.8 µM; solubility [2]: 19.2 mg/mL
> 1,CC(C)N(C/C=C/c1ccc(C(F)(F)F)cc1F)Cc1ccc2c(c1)OCO2,–
0.0288,CN(C/C=C/c1ccccc1C(F)(F)F)Cc1ccc2c(c1)OCO2,–
> 1,CN(CCCc1ccc(C(F)(F)F)cc1F)Cc1ccc2c(c1)OCO2,–
0.372,Cc1cccc(/C=C/CN(C)Cc2ccc3c(c2)OCO3)c1,–
0.412,CN(C/C=C/c1cccc(F)c1)Cc1ccc2c(c1)OCO2,–
> 1,CN(C/C=C/c1cccs1)Cc1ccc2c(c1)OCO2,–
> 1,Fc1cc(C(F)(F)F)ccc1/C=C/CNCc1ccc2c(c1)OCO2,–
